Active and inactive are the calls of the source. Unless noted, no stated cut-off is given here; in the data, active means inhibition above about 30%; inactive means the rest.
Key:
[1] = Her2 expression decrease, cell viability multiplex – SKBR3 breast tumor cells, AlphaScreen, ATP viability, primary screen (AID 461;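 active means Her2 level under about 52% in both replicate screens, with viability over 70% of control, limit read from the data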;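 on Her2 level: lower value means less Her2 protein in the cells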;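 on viability: percent of carrier control wells set as 100% viability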); settings: SKBR3 Her2 protein level, 18-24 h, measured here: SKBR3 viability, ATP luminescence, at 10 µM
[2] = target: Receptor tyrosine-protein kinase erbB-2 (Homo sapiens) (UniProt P04626); assay: as above; settings: 18-24 h, at 10 µM, stronger effect = lower value
[3] = reduced viability of SK-BR-3 breast cancer cells – cell-based, 24 h, human, pilot screen (AID 572;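 active means viability at or below 10% of carrier control in both of two separate runs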;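 further: compound exposure lasted between 18 and 24 h rather than exactly 24 h; 100% = carrier-treated control wells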); settings: SK-BR-3 viability, CellTiter-Glo luminescence, at 10 µM, stronger effect = lower value
[4] = HUVEC growth inhibition – cell-based, human, primary screen (AID 575;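 active means viability at or below 30% in both replicate assays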;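 further: 100% = median of untreated cell wells with 0.1% DMSO on each plate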); settings: HUVEC proliferation, CellTiter-Glo luminescence, 72 h; at 10 µM; stronger effect = lower value
Method in brief: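 Material: primary human umbilical vein endothelial cells / Schedule: 72 h exposure, 37 °C, 5% CO2, 30 min RT equilibration / Signal: ATP-based CellTiter-Glo luminescent read / Read-out basis: percent of median DMSO-control luminescence / Control set: 32 DMSO-only cell-control wells (high), 32 MePR drug-control wells (low) per plate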

[5] = H69AR cell proliferation blockers – human, duplicate replicates, primary screen (AID 580;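 active means viability at or under a set limit in both replicates, limit being median viability minus 3 SD, cut at about 48% in these data, passing the limit was not always enough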;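 further: 100% = mean luminescence of untreated wells and 0% = no signal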); settings: H69AR lung tumor cells viability, ATP luminescence, 72 h; at 10 µM; stronger effect = lower value
[6] = MRP1 drug-resistance reversers in H69AR cells – cell-based, doxorubicin co-treatment, pilot screen (AID 601;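 active means viability loss from added drug above about 55%, and viability with drug at most 40%, in both replicates, limit read from the data, passing the limit was not always enough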); settings: CellTiter-Glo, 72 h, at 10 µM; for differential viability (reversal): stronger effect = higher value
[7] = yeast transport mutant growth inhibition pilot in 384-well plates, post-Golgi transport modulator project (AID 636; in the data active means inhibition above about 31%); settings: absorbance 615 nm, about 18 h, stronger effect = higher value
[8] = growth suppression of yeast trafficking mutant, preliminary HTS, modulators of trafficking downstream of Golgi apparatus project, 1536-format plate, OD 615 nm (AID 637); settings: yeast transport mutant growth, absorbance 615 nm, 18 h; stronger effect = higher value
[9] = H69AR cells + 2 uM doxorubicin, measured here: viability with 2 uM doxorubicin, stronger effect = lower value
[10] = H69AR cells, compound alone cytotoxicity

Sequence of Receptor tyrosine-protein kinase erbB-2 (Homo sapiens) (P04626 whole entry, looked up): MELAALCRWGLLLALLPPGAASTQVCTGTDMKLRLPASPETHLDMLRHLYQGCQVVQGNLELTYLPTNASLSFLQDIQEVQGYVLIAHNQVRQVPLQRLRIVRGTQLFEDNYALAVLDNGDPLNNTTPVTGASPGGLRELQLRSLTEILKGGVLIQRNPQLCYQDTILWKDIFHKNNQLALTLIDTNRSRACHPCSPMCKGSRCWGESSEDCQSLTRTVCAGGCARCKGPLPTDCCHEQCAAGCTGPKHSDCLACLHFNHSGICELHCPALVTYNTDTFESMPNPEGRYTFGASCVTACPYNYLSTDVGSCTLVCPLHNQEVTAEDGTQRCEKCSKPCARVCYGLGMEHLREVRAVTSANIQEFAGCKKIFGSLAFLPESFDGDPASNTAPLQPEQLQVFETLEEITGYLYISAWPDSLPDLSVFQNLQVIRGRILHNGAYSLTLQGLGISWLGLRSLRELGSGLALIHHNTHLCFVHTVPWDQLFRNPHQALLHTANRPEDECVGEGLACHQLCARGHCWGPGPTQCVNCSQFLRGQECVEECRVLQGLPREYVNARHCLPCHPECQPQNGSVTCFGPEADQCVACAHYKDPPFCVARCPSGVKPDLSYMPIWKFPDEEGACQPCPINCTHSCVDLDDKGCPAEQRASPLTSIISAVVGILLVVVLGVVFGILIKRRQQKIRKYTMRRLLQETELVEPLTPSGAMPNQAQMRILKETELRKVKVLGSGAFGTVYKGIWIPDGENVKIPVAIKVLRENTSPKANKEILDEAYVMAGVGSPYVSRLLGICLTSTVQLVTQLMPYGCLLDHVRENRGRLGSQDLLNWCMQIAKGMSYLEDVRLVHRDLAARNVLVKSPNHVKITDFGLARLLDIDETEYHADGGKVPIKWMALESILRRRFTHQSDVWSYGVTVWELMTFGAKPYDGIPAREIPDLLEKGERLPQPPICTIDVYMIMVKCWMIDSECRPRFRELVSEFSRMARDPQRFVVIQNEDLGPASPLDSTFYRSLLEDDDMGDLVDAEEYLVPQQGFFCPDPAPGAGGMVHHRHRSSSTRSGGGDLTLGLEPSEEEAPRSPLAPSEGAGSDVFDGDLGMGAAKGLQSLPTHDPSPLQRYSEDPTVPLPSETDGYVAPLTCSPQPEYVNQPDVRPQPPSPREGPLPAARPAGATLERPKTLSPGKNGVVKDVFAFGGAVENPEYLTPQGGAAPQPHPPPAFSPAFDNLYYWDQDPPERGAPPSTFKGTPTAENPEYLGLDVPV

Row | Structure (SMILES) | viability [1] | Her2 level [2] | viability [3] | viability [4] | viability [5] | differential viability (reversal) ([6]; H69AR cells + 2 uM doxorubicin) | viability [6, 9] | viability [6, 10] | inhibition [7] | inhibition [8]
1 | CCCCP(=O)(CCCC)c1ccccc1C(=O)O | 110% | 104% (inactive) | 110% (inactive) | 90% (inactive) | 107% (inactive) | 12.9% (inactive) | 94.2% | 107% | 1.82% (inactive) | -2.46% (inactive)
2 | O=C(Nc1ccc(F)cc1F)NC1CC(=O)N(Cc2ccccc2)C1 (stereo not given) | 92.5% | 89.5% (inactive) | 92.5% (inactive) | 109% (inactive) | 95.1% (inactive) | 0.32% (inactive) | 94.8% | 95.1% | 1.78% (inactive) | 26.2% (inactive)
3 | COc1ccc(C)cc1NC(=O)CSc1nnnn1Cc1ccccc1 | 83% | 96.5% (inactive) | 83% (inactive) | 82.1% (inactive) | 96.8% (inactive) | 6% (inactive) | 90.8% | 96.8% | -1.49% (inactive) | -2.62% (inactive)
4 | C=CCNC(=O)CN(c1cccc(Br)c1)S(C)(=O)=O | 96% | 106% (inactive) | 96% (inactive) | 94.6% (inactive) | 102% (inactive) | 10.9% (inactive) | 91.3% | 102% | -5.6% (inactive) | 0.16% (inactive)
5 | Cc1ccc(S(=O)(=O)N(CC(=O)N2CCC(C(N)=O)CC2)c2cccc(C(F)(F)F)c2)cc1 | 99.5% | 120% (inactive) | 99.5% (inactive) | 87.8% (inactive) | 82.9% (inactive) | -6.52% (inactive) | 89.4% | 82.9% | -3.33% (inactive) | 5% (inactive)
6 | O=C(O)c1cccc(CN2C(=O)SC(Nc3ccccc3)C2=O)c1 (stereo not given) | 110% | 89% (inactive) | 110% (inactive) | 83% (inactive) | 103% (inactive) | 8.78% (inactive) | 94% | 103% | -4.8% (inactive) | 2.95% (inactive)
7 | Cc1cc2c(=O)n(Cc3ccco3)c(SCC(=O)NCc3ccco3)nc2s1 | 100% | 88% (inactive) | 100% (inactive) | 93.7% (inactive) | 81.2% (inactive) | 4.87% (inactive) | 76.4% | 81.2% | -4% (inactive) | 1.9% (inactive)
8 | COc1cccc(-c2nnc3sc(-c4ccc(C)cc4)nn23)c1 | 103% | 81% (inactive) | 103% (inactive) | 57% (inactive) | 17.3% (active) | -61.5% (inactive) | 78.8% | 17.3% | -5.92% (inactive) | -4.03% (inactive)
9 | COCC(=O)N(Cc1nc2ccccc2c(=O)[nH]1)Cc1cccs1 | 103% | 100% (inactive) | 103% (inactive) | 93.3% (inactive) | 98.8% (inactive) | -2.5% (inactive) | 101% | 98.8% | -3.07% (inactive) | -0.65% (inactive)
10 | NC(=O)c1c(NC(=O)CN2CCCC2)sc2c1CCCC2 | 104% | 114% (inactive) | 104% (inactive) | 95.9% (inactive) | 91.3% (inactive) | 4.73% (inactive) | 86.6% | 91.3% | -0.8% (inactive) | -5.57% (inactive)
11 | CC1=CC=CC2=NC(=O)CC(C)(C(=O)N(CC(=O)NC(C)C)C3CCCC3)N12 (stereo not given) | 101% | 100% (inactive) | 101% (inactive) | 96.5% (inactive) | 94% (inactive) | -6.48% (inactive) | 100% | 94% | -4% (inactive) | 0.16% (inactive)
12 | C=CCNC(=O)c1cc(-c2ccccc2O)on1 | 97% | 82.5% (inactive) | 97% (inactive) | 99.1% (inactive) | 86.7% (inactive) | 0.065% (inactive) | 86.7% | 86.7% | 2.18% (inactive) | 4.17% (inactive)
13 | O=C(CSc1nc2ccccc2s1)N1CCN(C(=O)c2ccco2)CC1 | 86.5% | 97% (inactive) | 86.5% (inactive) | 79.8% (inactive) | 104% (inactive) | 9.76% (inactive) | 94.6% | 104% | -3.82% (inactive) | -5.17% (inactive)
14 | Cc1cnc(C(=O)Nc2ccc(-n3cnnn3)cc2)cn1 | 100% | 98.5% (inactive) | 100% (inactive) | 101% (inactive) | 105% (inactive) | 16.4% (inactive) | 88.9% | 105% | -4.93% (inactive) | -4.68% (inactive)
15 | C#CCN1C(=O)C(O)(CC(=O)c2cccc(OC)c2)c2ccccc21 (stereo not given) | 100% | 84% (inactive) | 100% (inactive) | 93.3% (inactive) | 21.7% (active) | -16.6% (inactive) | 38.3% | 21.7% | -7.03% (inactive) | 1.67% (inactive)
16 | CC1(C)CC(=O)C(C=NCCc2ccc(S(N)(=O)=O)cc2)=C(O)C1 | 116% | 95% (inactive) | 116% (inactive) | 98.7% (inactive) | 88% (inactive) | -2.06% (inactive) | 90% | 88% | -6.13% (inactive) | -2.3% (inactive)

Row | Structure (SMILES) | viability [1] | Her2 level [2] | viability [3] | viability [4] | viability [5] | differential viability (reversal) ([6]; H69AR cells + 2 uM doxorubicin) | viability [6, 9] | viability [6, 10] | inhibition [7] | inhibition [8]
17 | Cc1nc2c(-c3ccccc3)c(C)nn2c(C)c1CCC(=O)O | 97.5% | 100% (inactive) | 97.5% (inactive) | 85.5% (inactive) | 86.2% (inactive) | -0.87% (inactive) | 87% | 86.2% | -4% (inactive) | 5.57% (inactive)
18 | CCOc1ccc(-n2cc(C(=O)N3CCN(C)CC3)c3cc(OC)c(OC)cc3c2=O)cc1 | 87% | 104% (inactive) | 87% (inactive) | 103% (inactive) | 97.1% (inactive) | -12.4% (inactive) | 110% | 97.1% | 1.62% (inactive) | -0.16% (inactive)
19 | Cc1noc(C)c1COc1cccc(C(=O)Nc2ccc(C#N)cc2)c1 | 96% | 90% (inactive) | 96% (inactive) | 68% (inactive) | 68.9% (inactive) | -10.6% (inactive) | 79.6% | 68.9% | -2.99% (inactive) | -6.67% (inactive)
20 | CC(=O)C1=C(C)NC(SCSc2ccccc2)=C(C#N)C1c1cccnc1 (stereo not given) | 80% | 106% (inactive) | 80% (inactive) | 81.7% (inactive) | 94.1% (inactive) | 6.64% (inactive) | 87.5% | 94.1% | 0.91% (inactive) | -1.64% (inactive)
21 | COc1ccc(-c2nnc(-c3cccs3)o2)cc1OC | 75% | 110% (inactive) | 75% (inactive) | 92.7% (inactive) | 94.6% (inactive) | 1.17% (inactive) | 93.5% | 94.6% | -3.78% (inactive) | -3.93% (inactive)
22 | Cc1nc2ccccc2c2oc(C(=O)NCc3ccccn3)cc12 | 81% | 88% (inactive) | 81% (inactive) | 81.4% (inactive) | 96.8% (inactive) | 2.25% (inactive) | 94.6% | 96.8% | -1.73% (inactive) | -2.3% (inactive)
23 | COc1cccc(N2CCN(CC(=O)Nc3nnc(-c4ccccc4)s3)CC2)c1 | 86% | 86% (inactive) | 86% (inactive) | 54.7% (inactive) | 83.5% (inactive) | -19.7% (inactive) | 103% | 83.5% | -3.12% (inactive) | -1.64% (inactive)
24 | Cc1cccn2cc(-c3ccccc3)nc12 | 78% | 77% (inactive) | 78% (inactive) | 79.2% (inactive) | 91.5% (inactive) | 11.1% (inactive) | 80.3% | 91.5% | -1.45% (inactive) | 2.55% (inactive)
25 | CCOC(=O)CN1C(=O)C2(OCCCO2)c2ccccc21 | 99% | 109% (inactive) | 99% (inactive) | 99.7% (inactive) | 101% (inactive) | 11.1% (inactive) | 89.7% | 101% | -7.66% (inactive) | -11% (inactive)
26 | CCOC(=O)c1nnc(-c2ccccc2)o1 | 101% | 87.5% (inactive) | 101% (inactive) | 86.1% (inactive) | 88.1% (inactive) | 9.09% (inactive) | 79% | 88.1% | -1.56% (inactive) | -1.43% (inactive)
27 | N#CCCN(C(=O)Nc1ccc(Cl)cc1)c1ccccc1 | 94% | 111% (inactive) | 94% (inactive) | 113% (inactive) | 105% (inactive) | 9.02% (inactive) | 95.5% | 105% | -2% (inactive) | 0% (inactive)
28 | CCCOc1ccc(C2c3c(oc4ccccc4c3=O)C(=O)N2CCCN2CCOCC2)cc1 (stereo not given) | 84.5% | 77.5% (inactive) | 84.5% (inactive) | 90.3% (inactive) | 71.6% (inactive) | 0.68% (inactive) | 71% | 71.6% | -3.73% (inactive) | -4.26% (inactive)
29 | O=C1CC(c2ccco2)=Nc2ccccc2N1 | 95% | 118% (inactive) | 95% (inactive) | 94.9% (inactive) | 109% (inactive) | 16.7% (inactive) | 92.5% | 109% | -0.13% (inactive) | -3.06% (inactive)
30 | CCCCc1ccc(NC(=O)c2c(C)noc2C)cc1 | 105% | 94.5% (inactive) | 105% (inactive) | 96% (inactive) | 89.4% (inactive) | 0.065% (inactive) | 89.3% | 89.4% | -3.68% (inactive) | 4.43% (inactive)
31 | Cc1onc(-c2ccccc2)c1C(=O)Nc1ccnn1C1CCCCC1 | 99.5% | 97.5% (inactive) | 99.5% (inactive) | 91.3% (inactive) | 90.6% (inactive) | -4.68% (inactive) | 95.3% | 90.6% | -5.6% (inactive) | -2.95% (inactive)
32 | COc1cccc(OC)c1C(=O)Nc1cccc(C(C)=O)c1 | 103% | 99% (inactive) | 103% (inactive) | 98.8% (inactive) | 98.7% (inactive) | 6.47% (inactive) | 92.2% | 98.7% | -6.27% (inactive) | 0.48% (inactive)
